Reference: ChEMBL document CHEMBL1145492, “Comparison of the phosphorylation of 4'-ethynyl 2',3'-dihydro-3'-deoxythymidine with that of other anti-human immunodeficiency virus thymidine analogs” (Antimicrob Agents Chemother, 2007)

Legend:
[1] = molecular target: T1, Thymidylate kinase (Homo sapiens) (UniProt P23919); experiment: Activity of TMPK in human CEM cells assessed as level of triphosphate metabolites per 10^6 cells at 2 uM after 12 hrs; assay type: cell-based; settings: CCRF-CEM
T1 sequence (whole entry): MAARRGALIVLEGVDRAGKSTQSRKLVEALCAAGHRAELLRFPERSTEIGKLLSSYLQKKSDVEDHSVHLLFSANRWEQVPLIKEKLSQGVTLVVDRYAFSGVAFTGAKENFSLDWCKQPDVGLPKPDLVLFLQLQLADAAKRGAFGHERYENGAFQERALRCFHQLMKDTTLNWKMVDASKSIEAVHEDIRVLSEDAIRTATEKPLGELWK
Outline: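 CEM cells at 10^6/ml in RPMI/10% FBS were exposed to 2 μM radiolabeled nucleoside (75 mCi/mmol) for 12 h. Cells were washed in cold PBS with 20 μM dipyridamole and extracted with 15% TCA on ice for 15 min. Extracts were neutralized with trioctylamine/trichlorotrifluoroethane (45:55). MP, DP and TP were resolved by HPLC, and radioactivity was converted to pmol/10^6 cells. Two independent experiments.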

[2] = molecular target: T1, Thymidylate kinase (Homo sapiens); experiment: Ratio of Kcat to Km of human recombinant TMPK relative to D4TMP
[3] = test system: CCRF-CEM; experiment: Activity of nucleoside diphosphate kinase from crude human CEM cell extract assessed as conversion of 1 umol of ADP to ATP per min; assay type: cell-free
Outline: (§1)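 CEM cell lysate (NP-40 lysis buffer, desalted on G-50) as enzyme source. Donors: 2 mM ATP for NDPK; 2 mM creatine phosphate for CK; 2 mM phosphoenolpyruvate for PK; for PGK, 1,3-bisphosphoglycerate made in situ by GAPDH. Activity in nmol/min/mg, normalized per unit (1 μmol ADP→ATP/min), then relative to D4TDP.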

[4] = test system: CCRF-CEM; experiment: Activity of pyruvate kinase from crude human CEM cell extract assessed as conversion of 1 umol of ADP to ATP per min; assay type: cell-free; outline: as §1
[5] = test system: CCRF-CEM; experiment: Activity of nucleoside diphosphate kinase from crude human CEM cell extract; assay type: cell-free; outline: as §1
[6] = species on record: Homo sapiens; experiment: Activity of human recombinant 3-phosphoglycerate kinase
Outline: (§2)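 Recombinant human nm23-H1 and nm23-H2 (cloned from KB) and PGK (cloned from HepG2). Donor was 2 mM ATP for nm23; for PGK, 1,3-bisphosphoglycerate generated by GAPDH. Specific activity (nmol/min/mg) was normalized per unit (1 μmol ADP→ATP/min) and compared with D4TDP. Mean ± SD, n=3.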

[7] = molecular target: Nucleoside diphosphate kinase B (Homo sapiens) (UniProt P22392); experiment: Activity of human recombinant nm23H2 assessed as conversion of 1 umol of ADP to ATP per min; outline: as §2
[8] = molecular target: Nucleoside diphosphate kinase A (Homo sapiens) (UniProt P15531); experiment: Activity of human recombinant nm23H1 assessed as conversion of 1 umol of ADP to ATP per min; outline: as §2
[9] = species on record: Homo sapiens; experiment: Activity of human recombinant 3-phosphoglycerate kinase assessed as conversion of 1 umol of ADP to ATP per min; outline: as §2
[10] = test system: CCRF-CEM; experiment: Activity of pyruvate kinase from crude human CEM cell extract; assay type: cell-free; outline: as §1
[11] = molecular target: Nucleoside diphosphate kinase B (Homo sapiens) (UniProt P22392); experiment: Activity of human recombinant nm23H2; outline: as §2
[12] = molecular target: Nucleoside diphosphate kinase A (Homo sapiens) (UniProt P15531); experiment: Activity of human recombinant nm23H1; outline: as §2
[13] = test system: CCRF-CEM; experiment: Activity of 3-phosphoglycerate kinase from crude human CEM cell extract; assay type: cell-free; outline: as §1
[14] = test system: CCRF-CEM; experiment: Activity of 3-phosphoglycerate kinase from crude human CEM cell extract assessed as conversion of 1 umol of ADP to ATP per min; assay type: cell-free; outline: as §1
[15] = molecular target: Nucleoside diphosphate kinase B (Homo sapiens) (UniProt P22392); experiment: Activity of human recombinant nm23H2 assessed as phosphorylation efficiency relative to 4-ethynyl D4TDP; settings: in the assay text read “relative to D4TDP” for “relative to 4-ethynyl D4TDP”; outline: as §2
[16] = species on record: Homo sapiens; experiment: Activity of human recombinant 3-phosphoglycerate kinase assessed as phosphorylation efficiency relative to 4-ethynyl D4TDP; settings: in the assay text read “relative to D4TDP” for “relative to 4-ethynyl D4TDP”; outline: as §2
[17] = test system: CCRF-CEM; experiment: Activity of 3-phosphoglycerate kinase from crude human CEM cell extract assessed as phosphorylation efficiency relative to D4TDP
[18] = molecular target: Nucleoside diphosphate kinase A (Homo sapiens) (UniProt P15531); experiment: Activity of human recombinant nm23H1 assessed as phosphorylation efficiency relative to 4-ethynyl D4TDP; settings: in the assay text read “relative to D4TDP” for “relative to 4-ethynyl D4TDP”; outline: as §2
[19] = test system: CCRF-CEM; experiment: Activity of nucleoside diphosphate kinase from crude human CEM cell extract assessed as phosphorylation efficiency relative to D4TDP; assay type: cell-free; outline: as §1
[20] = molecular target: T1, Thymidylate kinase (Homo sapiens); experiment: Ratio of Kcat to Km of human recombinant TMPK relative to […]
Outline: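 Substrate ranges were TMP 6.25–100 μM and analog MPs 6.25–250 μM. Reactions were stopped at various times with TCA and neutralized with trioctylamine/trichlorotrifluoroethane. Km and kcat came from Lineweaver-Burk plots. Relative efficiency is kcat/Km with D4TMP as 100%. Mean ± SD of three experiments.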

[21] = test system: CCRF-CEM; experiment: Activity of 3-phosphoglycerate kinase from crude human CEM cell extract assessed as phosphorylation efficiency relative to 4-ethynyl D4TDP; settings: in the assay text read “relative to D4TDP” for “relative to 4-ethynyl D4TDP”; outline: as §1
[22] = test system: CCRF-CEM; experiment: Activity of creatine kinase from crude human CEM cell extract; assay type: cell-free; outline: as §1

Chain of Nucleoside diphosphate kinase B (Homo sapiens) (P22392 whole entry): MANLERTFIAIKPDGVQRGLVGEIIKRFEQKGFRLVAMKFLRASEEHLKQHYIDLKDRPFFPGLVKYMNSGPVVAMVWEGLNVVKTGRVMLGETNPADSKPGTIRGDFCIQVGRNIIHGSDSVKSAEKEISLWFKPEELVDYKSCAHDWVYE
Chain of Nucleoside diphosphate kinase A (Homo sapiens) (P15531 whole entry): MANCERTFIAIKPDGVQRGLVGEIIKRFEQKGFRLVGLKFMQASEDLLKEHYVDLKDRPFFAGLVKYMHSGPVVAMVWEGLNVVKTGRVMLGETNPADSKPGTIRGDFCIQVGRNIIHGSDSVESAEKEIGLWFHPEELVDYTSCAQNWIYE

Row | Activity [6] [nmol/min/mg] | Activity [7] [nmol] | Activity [8] [nmol] | Activity [9] [nmol] | Activity [11] [nmol/min/mg] | Activity [12] [nmol/min/mg] | Compound | Activity [3] [nmol] | Activity [5] [nmol/min/mg] | Activity [13] [nmol/min/mg] | Activity [14] [nmol] | further results
1 | – | – | – | – | – | – | Cc1cn([C@H]2C[C@H](N=[N+]=[N-])[C@@H](CO)O2)c(=O)[nH]c1=O | – | – | – | – | Activity [1]: 0.27 pmol
2 | – | – | – | – | – | – | Cc1cn([C@H]2C[C@H](N=[N+]=[N-])[C@@H](COP(=O)(O)O)O2)c(=O)[nH]c1=O | – | – | – | – | Activity [2]: 59%
3 | 10 | 1.2 | 1.2 | 0.0037 | 1700 | 1500 | Cc1cn([C@H]2C=C[C@@H](COP(=O)(O)OP(=O)(O)O)O2)c(=O)[nH]c1=O | 0.42 | 1.1 | 4.2 | 0.4 | Activity [4]: 99 nmol; Activity [10]: 0.35 nmol/min/mg
4 | 137 | 1000 | 1000 | 0.049 | 1.4e+06 | 1.3e+06 | Cc1cn([C@H]2C[C@H](O)[C@@H](COP(=O)(O)OP(=O)(O)O)O2)c(=O)[nH]c1=O | 1100 | 2700 | 21 | 2 | Activity [15]: 83000%; Activity [16]: 1300%; Activity [17]: 490%; Activity [18]: 89000%; Activity [19]: 260000%
5 | – | – | – | – | – | – | C#C[C@@]1(COP(=O)(O)O)C=C[C@H](n2cc(C)c(=O)[nH]c2=O)O1 | – | – | – | – | Activity [20]: 8.8%
6 | – | – | – | – | – | – | Cc1cn([C@H]2C[C@H](O)[C@@H](COP(=O)(O)O)O2)c(=O)[nH]c1=O | – | – | – | – | Activity [2]: 5600%
7 | 14 | 0.1 | 0.08 | 0.005 | 131 | 107 | Cc1cn([C@@H]2C[C@H](N=[N+]=[N-])[C@@H](COP(=O)(O)OP(=O)(O)O)O2)c(=O)[nH]c1=O | 0.007 | 0.018 | 0.26 | 0.025 | Activity [15]: 7.6%; Activity [16]: 135%; Activity [18]: 7.2%; Activity [21]: 6.2%; Activity [19]: 1.7%
8 | – | – | – | – | – | – | Nc1ncnc2c1ncn2[C@@H]1O[C@H](COP(=O)(O)OP(=O)(O)O)[C@@H](O)[C@H]1O | – | 2500 | 10600 | – | Activity [10]: 3.6 nmol/min/mg; Activity [22]: 2.5 nmol/min/mg
